According to ChEMBL document CHEMBL1138050, “Furan-2-ylmethylene thiazolidinediones as novel, potent, and selective inhibitors of phosphoinositide 3-kinase gamma” (J Med Chem, 2006):
Activity calls are given as the source filed them. No cut-off for these calls is given here.

Columns and labels:
[1] = molecular target: Cyclin-dependent kinase 7/ cyclin H (Homo sapiens) (UniProt P51946+P50613); assay: Residual activity at human CDK7/CyclinH/MAT1 at 10 uM in presence of 10 uM ATP relative to control; assay type: protein-complex assay
Method in brief: (§1)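 Panel of Ser/Thr and Tyr protein kinases, each tested with 10 µM compound in the presence of 10 µM ATP; activity expressed relative to control.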

[2] = molecular target: Ribosomal protein S6 kinase beta-1 (Homo sapiens) (UniProt P23443); assay: Residual activity at human p70S6K at 10 uM in presence of 10 uM ATP relative to control
Method in brief: (§2)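 Single-concentration counter-screen across a panel of 80 Ser/Thr and Tyr protein kinases. Compound was tested at 10 µM with ATP at 10 µM. Activity remaining in each kinase is expressed relative to control.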

[3] = molecular target: 3-phosphoinositide-dependent protein kinase 1 (Homo sapiens) (UniProt O15530); assay: Residual activity at human PDK1 at 10 uM in presence of 10 uM ATP relative to control; method in brief: as §2
[4] = molecular target: RAF proto-oncogene serine/threonine-protein kinase (Homo sapiens) (UniProt P04049); assay: Residual activity at human c-RAF at 10 uM in presence of 10 uM ATP relative to control; method in brief: as §2
[5] = molecular target: Tyrosine-protein kinase CSK (Homo sapiens) (UniProt P41240); assay: Residual activity at human CSK at 10 uM in presence of 10 uM ATP relative to control; method in brief: as §1
[6] = molecular target: Protein kinase C iota type (Homo sapiens) (UniProt P41743); assay: Residual activity at human PKCiota at 10 uM in presence of 10 uM ATP relative to control; method in brief: as §2
[7] = molecular target: Protein kinase C theta type (Homo sapiens) (UniProt Q04759); assay: Residual activity at human PKCtheta at 10 uM in presence of 10 uM ATP relative to control; method in brief: as §2
[8] = molecular target: Tyrosine-protein kinase ZAP-70 (Homo sapiens) (UniProt P43403); assay: Residual activity at human ZAP70 at 10 uM in presence of 10 uM ATP relative to control; method in brief: as §2
RAW264.7 = assay: Inhibition of C5a-mediated PKB/Akt phosphorylation in mouse Raw264 macrophage; assay type: functional, cell-based
Method in brief: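 Raw-264 murine macrophages starved 3 h in serum-free medium, pretreated 30 min with inhibitor or DMSO, then stimulated 5 min with 50 nM C5a. Phospho-Ser-473 Akt measured by ELISA. Concentration-response; IC50. Mean ± standard deviation of four independent experiments done in triplicate.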

Mast cell = assay: Inhibition of SCF-induced PKB/Akt phosphorylation in mouse mast cells at 10 uM; assay type: functional, cell-based
Method in brief: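 Bone marrow mast cells from 4- to 8-week-old wild-type mice, derived ≥4 weeks in 20 ng/mL SCF plus 20 ng/mL IL-3 and confirmed c-kit+ by FACS. Cells at 2.5 × 10^6/mL starved 24 h without SCF/IL-3, preincubated 20 min with compound or 1% DMSO, stimulated 15 min at 37 °C with 20 ng/mL SCF. Fixed in 1.5% paraformaldehyde, permeabilized with 0.2% Triton X-100, phospho-Ser-473 Akt read by FACS.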

Mus musculus = assay: Reduction of neutrophil recruitment in mouse at 10 mg/kg, po; assay type: functional; design: scale not given: the % may be the effect or the level left
Method in brief: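 Thioglycollate-induced peritonitis in mice. Compound given orally at 10 mg/kg; peritoneal neutrophil recruitment measured 4 h after thioglycollate injection, reported as percent reduction.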

[9] = AUC in rat at 10 mg/kg, iv; assay type: ADME, organism-based; design: dose 10 mg/kg, route intravenous; details: plasma
Method in brief: (§3)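 Rats given a single 10 mg/kg dose, intravenously or orally. The compound was given as its potassium salt, prepared with KOH in THF/water, for the in vivo work.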

[10] = Cmax in rat at 10 mg/kg, po; assay type: ADME, organism-based; design: dose 10 mg/kg, route oral; details: in vivo; method in brief: as §3
[11] = molecular target: CDK3/cyclin E (Homo sapiens) (UniProt P24864+O96020+Q00526); assay: Residual activity at human CDK3/CyclinE at 10 uM in presence of 10 uM ATP relative to control; assay type: protein-complex assay; method in brief: as §1
[12] = molecular target: CDK6/cyclin D3 (Homo sapiens) (UniProt P30281+Q00534); assay: Residual activity at human CDK6/CyclinD3 at 10 uM in presence of 10 uM ATP relative to control; assay type: protein-complex assay; method in brief: as §1
[13] = molecular target: T1, Phosphatidylinositol 4,5-bisphosphate 3-kinase catalytic subunit delta isoform (Homo sapiens, UniProt O00329); assay: Inhibition of human PI3Kdelta
T1 sequence (O00329 whole entry): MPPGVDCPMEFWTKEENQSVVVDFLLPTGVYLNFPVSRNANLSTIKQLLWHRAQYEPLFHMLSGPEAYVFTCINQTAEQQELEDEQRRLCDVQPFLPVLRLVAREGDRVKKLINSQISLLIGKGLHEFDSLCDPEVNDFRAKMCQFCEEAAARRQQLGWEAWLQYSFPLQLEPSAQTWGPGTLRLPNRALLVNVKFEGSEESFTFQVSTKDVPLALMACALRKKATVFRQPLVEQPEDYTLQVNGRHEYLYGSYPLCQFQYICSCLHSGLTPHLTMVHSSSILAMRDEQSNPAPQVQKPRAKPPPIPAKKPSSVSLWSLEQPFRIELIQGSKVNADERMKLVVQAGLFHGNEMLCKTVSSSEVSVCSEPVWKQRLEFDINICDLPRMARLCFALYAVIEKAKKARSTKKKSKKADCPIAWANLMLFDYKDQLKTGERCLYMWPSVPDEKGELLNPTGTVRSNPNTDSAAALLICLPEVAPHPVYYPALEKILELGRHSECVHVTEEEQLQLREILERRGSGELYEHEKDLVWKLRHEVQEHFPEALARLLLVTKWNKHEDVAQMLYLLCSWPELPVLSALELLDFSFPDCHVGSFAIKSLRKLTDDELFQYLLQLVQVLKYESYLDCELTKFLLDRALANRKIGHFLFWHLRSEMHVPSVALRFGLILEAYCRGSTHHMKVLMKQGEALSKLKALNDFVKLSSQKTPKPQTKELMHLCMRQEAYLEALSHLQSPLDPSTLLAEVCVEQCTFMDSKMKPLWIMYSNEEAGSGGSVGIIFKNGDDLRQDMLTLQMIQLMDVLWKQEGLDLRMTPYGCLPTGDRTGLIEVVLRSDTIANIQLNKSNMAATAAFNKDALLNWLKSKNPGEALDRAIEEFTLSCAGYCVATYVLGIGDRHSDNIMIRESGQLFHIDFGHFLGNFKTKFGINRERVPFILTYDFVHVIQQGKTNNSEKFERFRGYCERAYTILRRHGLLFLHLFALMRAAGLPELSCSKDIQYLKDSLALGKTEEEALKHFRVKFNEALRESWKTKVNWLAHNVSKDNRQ

Rattus norvegicus = species on record: Rattus norvegicus; assay: Residual activity at rat AMPK at 10 uM in presence of 10 uM ATP relative to control; method in brief: as §2
[14] = molecular target: Aurora kinase A (Homo sapiens) (UniProt O14965); assay: Residual activity at human Aurora A at 10 uM in presence of 10 uM ATP relative to control; method in brief: as §1
[15] = molecular target: Cyclin-dependent kinase 2/cyclin E (Homo sapiens) (UniProt P24864+P24941+O96020); assay: Residual activity at human CDK2/CyclinE at 10 uM in presence of 10 uM ATP relative to control; assay type: protein-complex assay; method in brief: as §1

Ribosomal protein S6 kinase beta-1 (Homo sapiens), sequence (P23443 whole entry, looked up): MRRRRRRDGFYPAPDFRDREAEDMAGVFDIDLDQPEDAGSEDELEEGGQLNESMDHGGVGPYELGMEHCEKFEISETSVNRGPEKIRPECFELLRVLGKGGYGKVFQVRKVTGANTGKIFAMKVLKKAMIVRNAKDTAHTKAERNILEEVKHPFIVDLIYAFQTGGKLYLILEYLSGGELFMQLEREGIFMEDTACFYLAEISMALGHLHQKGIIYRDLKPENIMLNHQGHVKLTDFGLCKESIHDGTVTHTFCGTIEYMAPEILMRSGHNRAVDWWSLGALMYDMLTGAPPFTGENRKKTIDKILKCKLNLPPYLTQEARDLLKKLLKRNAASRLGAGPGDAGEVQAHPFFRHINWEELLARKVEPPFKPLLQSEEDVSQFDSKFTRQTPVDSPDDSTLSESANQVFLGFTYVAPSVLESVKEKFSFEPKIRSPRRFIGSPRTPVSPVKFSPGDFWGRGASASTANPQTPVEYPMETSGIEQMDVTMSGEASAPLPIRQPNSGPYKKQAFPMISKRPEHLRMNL
3-phosphoinositide-dependent protein kinase 1 (Homo sapiens), sequence (O15530 whole entry): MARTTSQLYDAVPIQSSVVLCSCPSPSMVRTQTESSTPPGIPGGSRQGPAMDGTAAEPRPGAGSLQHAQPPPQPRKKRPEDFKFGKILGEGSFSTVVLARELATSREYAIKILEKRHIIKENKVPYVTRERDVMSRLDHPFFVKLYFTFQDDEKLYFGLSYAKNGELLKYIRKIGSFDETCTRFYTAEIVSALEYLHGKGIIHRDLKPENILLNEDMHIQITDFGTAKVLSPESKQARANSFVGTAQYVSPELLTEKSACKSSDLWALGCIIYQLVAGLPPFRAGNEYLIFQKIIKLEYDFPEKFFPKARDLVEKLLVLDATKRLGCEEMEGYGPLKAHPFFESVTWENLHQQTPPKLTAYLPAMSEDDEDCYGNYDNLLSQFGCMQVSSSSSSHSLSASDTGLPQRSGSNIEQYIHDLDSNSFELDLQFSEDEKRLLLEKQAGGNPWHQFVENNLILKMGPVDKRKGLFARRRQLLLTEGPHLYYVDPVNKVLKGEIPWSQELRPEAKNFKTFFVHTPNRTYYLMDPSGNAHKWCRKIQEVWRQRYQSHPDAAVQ
Tyrosine-protein kinase CSK (Homo sapiens), sequence (P41240 2-450 limits assumed): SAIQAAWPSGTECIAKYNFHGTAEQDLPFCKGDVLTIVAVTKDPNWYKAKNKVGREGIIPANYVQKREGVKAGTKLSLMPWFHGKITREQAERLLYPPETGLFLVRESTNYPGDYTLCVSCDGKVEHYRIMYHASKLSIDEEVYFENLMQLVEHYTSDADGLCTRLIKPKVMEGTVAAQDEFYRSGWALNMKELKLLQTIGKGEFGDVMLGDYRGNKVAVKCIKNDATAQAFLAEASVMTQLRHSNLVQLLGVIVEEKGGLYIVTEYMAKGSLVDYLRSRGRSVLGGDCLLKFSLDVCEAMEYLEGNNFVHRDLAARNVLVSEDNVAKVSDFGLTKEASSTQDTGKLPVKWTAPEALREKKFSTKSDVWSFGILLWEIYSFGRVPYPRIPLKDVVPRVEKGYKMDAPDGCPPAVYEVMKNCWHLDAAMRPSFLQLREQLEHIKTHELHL
RAF proto-oncogene serine/threonine-protein kinase (Homo sapiens), sequence (P04049 whole entry): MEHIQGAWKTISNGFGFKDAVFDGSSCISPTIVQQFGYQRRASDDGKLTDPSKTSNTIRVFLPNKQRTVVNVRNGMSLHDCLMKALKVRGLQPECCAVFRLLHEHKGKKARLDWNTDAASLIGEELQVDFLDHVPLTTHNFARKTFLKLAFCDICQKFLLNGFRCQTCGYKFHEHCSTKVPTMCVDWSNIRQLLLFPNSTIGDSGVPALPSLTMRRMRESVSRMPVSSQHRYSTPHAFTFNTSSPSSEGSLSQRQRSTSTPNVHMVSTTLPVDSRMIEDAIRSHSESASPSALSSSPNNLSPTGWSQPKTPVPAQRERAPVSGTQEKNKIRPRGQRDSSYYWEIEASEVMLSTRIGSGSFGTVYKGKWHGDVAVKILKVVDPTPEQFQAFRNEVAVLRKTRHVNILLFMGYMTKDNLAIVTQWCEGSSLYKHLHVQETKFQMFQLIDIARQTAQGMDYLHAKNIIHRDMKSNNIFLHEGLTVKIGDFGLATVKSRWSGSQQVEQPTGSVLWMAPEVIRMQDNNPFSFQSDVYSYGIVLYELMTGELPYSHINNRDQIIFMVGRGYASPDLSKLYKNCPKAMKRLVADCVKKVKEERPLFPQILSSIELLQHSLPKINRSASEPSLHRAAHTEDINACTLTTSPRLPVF
Tyrosine-protein kinase ZAP-70 (Homo sapiens), sequence (P43403 whole entry): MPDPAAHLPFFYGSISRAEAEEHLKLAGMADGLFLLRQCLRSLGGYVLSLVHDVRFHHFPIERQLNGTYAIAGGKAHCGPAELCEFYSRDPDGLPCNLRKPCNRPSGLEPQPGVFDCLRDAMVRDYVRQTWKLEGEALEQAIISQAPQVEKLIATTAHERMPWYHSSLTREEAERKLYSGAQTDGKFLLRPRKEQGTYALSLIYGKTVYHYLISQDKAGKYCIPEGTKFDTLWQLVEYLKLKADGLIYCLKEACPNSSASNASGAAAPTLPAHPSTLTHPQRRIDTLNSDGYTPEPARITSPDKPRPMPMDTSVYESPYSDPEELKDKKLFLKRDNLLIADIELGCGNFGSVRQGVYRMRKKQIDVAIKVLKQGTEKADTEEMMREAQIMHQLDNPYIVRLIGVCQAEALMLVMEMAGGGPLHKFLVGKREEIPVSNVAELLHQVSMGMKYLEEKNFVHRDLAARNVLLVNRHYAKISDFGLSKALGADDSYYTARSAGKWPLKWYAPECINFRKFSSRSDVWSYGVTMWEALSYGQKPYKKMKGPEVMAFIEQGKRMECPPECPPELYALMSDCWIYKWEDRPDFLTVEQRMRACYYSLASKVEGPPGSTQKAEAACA
Aurora kinase A (Homo sapiens), sequence (O14965 whole entry): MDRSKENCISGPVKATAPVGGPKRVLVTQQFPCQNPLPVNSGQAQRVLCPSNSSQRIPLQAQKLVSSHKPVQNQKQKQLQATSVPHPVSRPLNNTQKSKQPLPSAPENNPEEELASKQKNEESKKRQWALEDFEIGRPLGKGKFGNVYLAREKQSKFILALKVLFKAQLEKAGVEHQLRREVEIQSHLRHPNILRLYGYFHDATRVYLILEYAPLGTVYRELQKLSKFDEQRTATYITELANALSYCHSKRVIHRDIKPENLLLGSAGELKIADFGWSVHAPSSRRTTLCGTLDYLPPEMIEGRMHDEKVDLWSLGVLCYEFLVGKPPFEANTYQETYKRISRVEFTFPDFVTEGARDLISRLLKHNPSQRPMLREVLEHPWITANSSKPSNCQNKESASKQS
CDK3/cyclin E (Homo sapiens), sequence (O96020 whole entry, looked up): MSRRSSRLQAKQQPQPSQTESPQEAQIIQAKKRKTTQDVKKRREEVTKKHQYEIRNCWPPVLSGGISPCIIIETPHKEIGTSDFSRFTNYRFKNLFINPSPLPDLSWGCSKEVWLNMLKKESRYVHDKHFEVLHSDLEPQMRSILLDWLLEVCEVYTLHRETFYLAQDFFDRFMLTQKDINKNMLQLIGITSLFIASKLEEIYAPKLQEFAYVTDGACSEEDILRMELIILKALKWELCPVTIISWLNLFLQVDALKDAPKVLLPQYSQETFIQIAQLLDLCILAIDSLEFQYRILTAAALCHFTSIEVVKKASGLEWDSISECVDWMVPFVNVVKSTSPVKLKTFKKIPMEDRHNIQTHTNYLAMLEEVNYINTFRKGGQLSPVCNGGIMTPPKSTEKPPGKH
CDK3/cyclin E (Homo sapiens), sequence (P24864 whole entry, looked up): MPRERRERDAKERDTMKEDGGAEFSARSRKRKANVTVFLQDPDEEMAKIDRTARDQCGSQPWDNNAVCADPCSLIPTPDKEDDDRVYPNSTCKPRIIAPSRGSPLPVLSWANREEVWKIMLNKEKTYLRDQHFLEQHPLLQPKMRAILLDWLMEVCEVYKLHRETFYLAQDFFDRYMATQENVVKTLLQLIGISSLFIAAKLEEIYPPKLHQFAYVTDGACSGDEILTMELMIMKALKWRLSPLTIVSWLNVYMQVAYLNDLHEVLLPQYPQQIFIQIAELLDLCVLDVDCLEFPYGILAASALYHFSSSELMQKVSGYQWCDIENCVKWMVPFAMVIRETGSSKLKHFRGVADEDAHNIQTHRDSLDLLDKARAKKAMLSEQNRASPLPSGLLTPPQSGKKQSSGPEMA
CDK3/cyclin E (Homo sapiens), sequence (Q00526 whole entry, looked up): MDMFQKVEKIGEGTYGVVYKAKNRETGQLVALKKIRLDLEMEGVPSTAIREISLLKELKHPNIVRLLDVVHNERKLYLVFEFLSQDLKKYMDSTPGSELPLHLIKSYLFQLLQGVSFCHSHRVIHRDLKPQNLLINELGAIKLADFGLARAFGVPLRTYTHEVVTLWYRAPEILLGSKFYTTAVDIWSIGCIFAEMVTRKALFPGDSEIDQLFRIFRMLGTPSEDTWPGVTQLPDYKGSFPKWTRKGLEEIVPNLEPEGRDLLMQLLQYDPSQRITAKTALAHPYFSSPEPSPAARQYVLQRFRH
Protein kinase C iota type (Homo sapiens), sequence (P41743 whole entry): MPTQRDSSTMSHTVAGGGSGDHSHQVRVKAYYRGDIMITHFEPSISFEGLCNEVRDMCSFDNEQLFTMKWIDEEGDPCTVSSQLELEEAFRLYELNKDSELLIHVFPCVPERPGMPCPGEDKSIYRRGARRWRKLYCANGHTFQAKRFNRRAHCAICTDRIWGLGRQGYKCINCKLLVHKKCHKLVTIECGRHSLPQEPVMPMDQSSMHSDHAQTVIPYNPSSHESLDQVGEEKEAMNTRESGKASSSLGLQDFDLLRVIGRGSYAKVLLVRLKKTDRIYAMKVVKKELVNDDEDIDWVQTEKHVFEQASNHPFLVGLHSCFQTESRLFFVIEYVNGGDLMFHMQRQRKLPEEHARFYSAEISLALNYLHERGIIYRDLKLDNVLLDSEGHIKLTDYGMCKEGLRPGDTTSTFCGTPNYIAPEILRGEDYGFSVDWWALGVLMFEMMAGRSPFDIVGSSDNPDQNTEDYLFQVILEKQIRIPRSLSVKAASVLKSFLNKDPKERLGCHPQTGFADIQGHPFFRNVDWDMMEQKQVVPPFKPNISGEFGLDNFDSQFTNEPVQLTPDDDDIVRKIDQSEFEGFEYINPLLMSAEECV

O=C1NC(=O)/C(=C/c2ccc(-c3ccc(F)cc3O)o2)S1
Activity [1]: 77%
Activity [2]: 190%
Activity [3]: 104%
Activity [4]: 99%
Activity [5]: 103%
Activity [6]: 84%
Activity [7]: 102%
Activity [8]: 159%
IC50 (RAW264.7): 0.23 µM
Activity (Mast cell): inactive
Activity (Mus musculus): 35%
AUC [9]: 4400 ng·h/mL
Cmax [10]: 309 ng/mL
Activity [11]: 117%
Activity [12]: 89%
IC50 [13]: 20 µM
Activity (Rattus norvegicus): 90%
Activity [14]: 85%
Activity [15]: 93%
